Compound activity (PubChem)
The list is not random: actives were taken first. Their share in the collection is about 4.4%.
NR3A LBD binder: binders of NR3A ligand-binding domain, primary screen, biophysical, differential scanning fluorimetry, uHTS | NR3A LBD differential scanning fluorimetry, Tm shift; 0% = protein alone, 100% = glycine-bound protein | Tm shift relative to glycine control, % at 25 µM | hit rate 2.5% among 340,000 | AID 1259313, 2017;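 active means melting temperature shift of at least 10% of the positive control shift, at one fixed dose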
MPTP inh: mitochondrial permeability transition pore inhibitors, primary screen, biochemical, isolated mouse mitochondria, absorbance; hit rate 1.4% among 360,000; AID 602449, 2012; Ca2+ swelling absorbance, 30 min; inhibition, % at 10 µM;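 active means inhibition of 50% or more, scaled per plate between neutral and stimulator controls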;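 further: 0% = DMSO wells given calcium and 100% = 1 mM EGTA wells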
SENP1 FRET inh: human SENP1 catalytic domain inhibitors, primary screen, biochemical, FRET, uHTS; recombinant SENP1 catalytic domain, CyPet-SUMO1-YPet FRET cleavage; inhibition, % at 10 µM; hit rate 0.21% among 360,000; AID 624204, 2012;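 active means inhibition at least 30% at 10 µM, raw YFP signal under a set limit, fluorescence ratio 0.5 to 1.5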;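 further: 0% = enzyme with DMSO and 100% = no enzyme wells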
Target sequence (Q9P0U3 419-644 limits assumed): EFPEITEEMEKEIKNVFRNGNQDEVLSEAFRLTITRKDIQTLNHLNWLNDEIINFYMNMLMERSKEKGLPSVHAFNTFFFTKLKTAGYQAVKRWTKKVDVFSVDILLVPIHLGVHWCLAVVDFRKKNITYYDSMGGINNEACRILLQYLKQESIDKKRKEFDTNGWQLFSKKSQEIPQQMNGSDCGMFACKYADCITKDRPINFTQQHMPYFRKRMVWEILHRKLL
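Material: hSENP1 catalytic domain, recombinant; medium: Tris pH 8 with BME, BSA, NP40 and catalase; compound: single concentration of 10 µM compound, 0.5% DMSO final; technique: FRET read of cyan and yellow fluorescence; timing: 50 min enzyme reaction, room temperature, light-protected; reagent: SFCypet-SUMO1-SFYpet substrate at 25 nM; control set: no-enzyme low, enzyme-DMSO high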
EBI2 antag: EBI2 receptor antagonists, beta-arrestin recruitment, primary screen, cell-based, luminescence, 7a,25-OHC stimulation, uHTS; G-protein coupled receptor 183 (Homo sapiens), P32249; 7a,25-OHC stimulated; inhibition, % at 5 µM; hit rate 0.81% among 360,000; in the data active means inhibition above about 38%;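 further: enzyme fragment complementation signal reports receptor beta-arrestin coupling in cells; 0% = agonist plus DMSO wells and 100% = wells without agonist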
Target sequence (P32249 whole entry, looked up, the tested form may be a part): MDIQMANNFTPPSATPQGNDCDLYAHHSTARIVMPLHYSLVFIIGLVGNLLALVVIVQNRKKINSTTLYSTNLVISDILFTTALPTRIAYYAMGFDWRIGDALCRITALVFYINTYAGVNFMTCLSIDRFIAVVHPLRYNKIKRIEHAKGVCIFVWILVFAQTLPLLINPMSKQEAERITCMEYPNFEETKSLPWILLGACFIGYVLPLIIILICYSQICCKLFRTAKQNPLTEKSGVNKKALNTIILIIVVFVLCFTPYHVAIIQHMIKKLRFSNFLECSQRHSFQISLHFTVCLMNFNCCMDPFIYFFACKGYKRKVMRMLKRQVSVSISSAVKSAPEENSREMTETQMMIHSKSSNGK
MPTP counter: fluorescence retest of MPTP screen hits in isolated mitochondria, single concentration | shares compounds with MPTP inh | inhibition, % at 10 µM | hit rate 78% among 5,000 | membrane potential, Rhodamine 123 fluorescence; in the data active means inhibition above about 22%;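 further: 0% = DMSO vehicle and 100% = positive control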
MPTP abs DR: mitochondrial permeability transition pore inhibitors, dose response, biochemical, absorbance, uHTS hits. shares compounds with MPTP inh. isolated mitochondria swelling. IC50, µM. hit rate 58% among 780. AID 651561, 2012; in the data active means IC50 below about 20 µM
MPTP cs DR: fluorescent counter-screen in isolated mitochondria, dose response, counter-screen for MPTP inhibitor project, biochemical, fluorescence, uHTS hits. shares compounds with MPTP inh. isolated mitochondria counterscreen, fluorescence read-out. IC50, µM. hit rate 49% among 780; in the data active means IC50 below about 80 µM
* hit, by the source's call; i = inactive; · = not tested or not shown.

SMILES | NR3A LBD binder | MPTP inh | SENP1 FRET inh | EBI2 antag | MPTP counter | others
Cc1ccc(C(=O)COC(=O)CNC(=O)c2ccccc2)s1 | 0 | -2 | 0 | -1 | ·
Cc1cnc(SCc2cnc(C)nc2N)nc1 | -1 | -2 | 1 | -3 | ·
Cc1ccc(-n2cc(CNCCCn3ccnc3C)c(-c3ccc(F)cc3)n2)cc1 | -3 | 60* | 2 | 5 | -12
Cc1nn(-c2ccccc2)c2nc(C(Cl)(Cl)Cl)[nH]c(=O)c12 | -1 | 68* | 1 | -1 | 57*
CC1=NN(c2ccc(Cl)cc2)C(=O)C1C(c1cccc(O)c1)c1c(C)[nH]n(-c2ccc(Cl)cc2)c1=O (stereo not drawn) | 15* | 101* | 1 | 33 | 20*
CC(C)(C)C1CCC(=O)N(CCC#N)CC1 (stereo not drawn) | -2 | 0 | -3 | -1 | ·
CC(C)CC1CC(C)(c2csc(NNC(=O)c3ccccc3)n2)OC1=O (stereo not drawn) | 4 | -4 | 0 | 7 | ·
O=C(CSc1nc2ccccc2s1)Nc1ccc(N2CCOCC2)c(Cl)c1 | 6 | 90* | -1 | 3 | 83*
COc1ccc(CCNC(=O)C2CCN(Cc3nc(-c4ccccc4C)oc3C)CC2)cc1OC | 0 | 82* | 1 | 3 | 10 | MPTP abs DR=9.7*;MPTP cs DR=23*
COc1ccc(CNC(=O)COC(=O)/C=C/c2cccc(Br)c2)cc1 | 1 | 3 | 3 | 4 | ·
CN(C/C=C/c1ccccc1[N+](=O)[O-])Cc1ccccc1 | -1 | 1 | -1 | -6 | ·
COc1ccc(/C=N/N(C)c2cc(=O)n(C)c(=O)[nH]2)cc1OC | -1 | 1 | -82 | -10 | ·
COc1ccc(Nc2ccnc(Nc3ccc(OC)cc3)n2)cc1 | -19 | 78* | 0 | 20 | 1 | MPTP abs DR=11*;MPTP cs DR=35*
CCC1CCC2(CC1)NC(=O)N(CC(=O)N1CCc3ccccc31)C2=O (stereo not drawn) | 0 | 0 | 1 | 1 | ·
CCOc1ccccc1C(=O)OCC(=O)Nc1ccc(OC(F)F)cc1 | -2 | 1 | 1 | -1 | ·
Cc1ccc(OCc2cc(C(=O)NC(C)Cc3cccnc3)no2)cc1C (stereo not drawn) | -3 | -1 | -3 | 11 | ·
Cc1ccc(-c2nc3ccc([N+](=O)[O-])cc3[nH]2)cc1 | 25* | 76* | 1 | 15 | 82*
Cc1cc(Nc2cccc(F)c2)nc(NCc2ccccc2)n1 | -11 | 92* | -12 | 8 | 73*
CCCC(=O)NC(Nc1cc(C(F)(F)F)ccc1Cl)C(Cl)(Cl)Cl (stereo not drawn) | -5 | 90* | 0 | 1 | 93*
COC(=O)c1c(NC(=O)C(=O)NCC2CCCO2)sc2c1CC(C)(C)OC2 (stereo not drawn) | 1 | -1 | 0 | 1 | ·
CCC(NC(=O)Nc1nnc(C(F)(F)F)s1)(C(F)(F)F)C(F)(F)F | 1 | 101* | 2 | -18 | 112*
Clc1ccc(C2CSc3c4ncnc-4ncn32)cc1 (stereo not drawn) | 0 | 0 | 0 | 1 | ·
COc1cc(C(C2C(=O)CC(C)(C)CC2=O)C2C(=O)CC(C)(C)CC2=O)ccc1O | -1 | 0 | -4 | 3 | ·
C=Cc1ccc(Cn2c(C)c(C(=O)NCc3cccc(C)c3)sc2=O)cc1 | · | -1 | -3 | 3 | ·
OC(c1cc(-c2cccc(Cl)c2)nc2ccccc12)C1CCCCN1 (stereo not drawn) | -1 | 82* | -1 | -4 | -19 | MPTP abs DR=3.6*;MPTP cs DR=29*
SMILES | NR3A LBD binder | MPTP inh | SENP1 FRET inh | EBI2 antag | MPTP counter | others
O=C(Nc1ccc2oc(-c3ccccc3)nc2c1)c1ccncc1 | 1 | 1 | 0 | 6 | ·
Cc1cccc2c1-c1sc(C(=O)Nc3cccc([N+](=O)[O-])c3C)cc1CO2 | 5 | 75* | 1 | 8 | 68*
Clc1ccc(C(c2ccccc2Cl)C(Cl)Cl)cc1 (stereo not drawn) | -2 | 61* | 0 | 13 | -5 | MPTP abs DR=i;MPTP cs DR=>80
O=C(Nc1ccc(Cl)cc1)Nc1ccc2c(c1)OCO2 | 2 | 33 | 1 | -5 | ·
O=C(CSC1=NCCS1)Nc1ccnc2ccccc12 | -2 | 68* | 1 | -3 | 74*
CC(=O)N(C)c1ccc(NC(=O)c2cnn(C)c2)cc1 | 0 | 70* | 2 | 0 | 4
Cc1ccc2[nH]c3c(N4CCc5ccccc5C4)ncnc3c2c1 | -8 | 106* | -56 | 19 | 93*
COc1cc(NC(=S)NCCC(c2ccccc2)c2ccccc2)c(OC)cc1Cl | 24* | 97* | -1 | -1 | 81*
CCc1ccc(C2C(C#N)=C(N)N(N(C)C)C3=C2C(=O)CCC3)cc1 (stereo not drawn) | -1 | 2 | -8 | -5 | ·
CCN(CC)S(=O)(=O)c1ccc(O)c(C(=O)OCC(=O)Nc2ccc(OC(F)(F)F)cc2)c1 | 5 | 102* | 0 | -2 | 84*
O=C(O)c1ccc(NC(=O)c2cccc(NC(=O)c3cccs3)c2)cc1 | -10 | 1 | 0 | -16 | ·
O=C(COC(=O)/C=C/c1ccco1)Nc1ccc(F)cc1Cl | 0 | -4 | 2 | -2 | ·
CCOc1ccc(N2CC(C(=O)Nc3ccc(S(=O)(=O)Nc4ncccn4)cc3)CC2=O)cc1 (stereo not drawn) | 1 | 0 | 4 | -7 | ·
O=C(Nc1ccc(F)cc1Cl)c1ccc2c(=O)n3c(nc2c1)CCC3 | -2 | -1 | -1 | -2 | ·
COc1[nH]c(/N=C/c2ccccc2)c(C#N)c1C#N | -6 | 87* | 70* | -1 | 33*
O=[N+]([O-])c1ccc(S(=O)(=O)NN=CCCc2ccccc2)cc1 | -2 | 0 | 4 | 3 | ·
COc1cc(CC(=O)OCC(=O)NCC(C)C)cc(OC)c1OC | 0 | -5 | 2 | 2 | ·
CN1CCCC(CN2c3ccccc3Sc3ccccc32)C1 (stereo not drawn) | 1 | 82* | -1 | 4 | -18
Cc1cc(C)nc(SCC(=O)Nc2ccc(N3CCOCC3)c(Cl)c2)n1 | -7 | 61* | 1 | -12 | 78*
O=C(Nc1nnc(-c2ccc(Cl)cc2)o1)c1nc2ccccc2s1 | -4 | 97* | 1 | -3 | 5 | MPTP abs DR=2.6*;MPTP cs DR=13*
Cc1ccc(NC(=O)c2ccc(Nc3c([N+](=O)[O-])cc([N+](=O)[O-])cc3[N+](=O)[O-])cc2)cc1 | -3 | 96* | 3 | 81* | 74*
O=[N+]([O-])c1ccc2[nH]c(=S)sc2c1 | 2 | 57* | 18 | -6 | 77*
